Screens deposited in PubChem BioAssay by several laboratories.
697 NFkB inh: inhibitors of PMA/ionomycin-induced NF-kB reporter, 697 cells, primary screen, B-cell NF-kB inhibitor project, cell-based, luminescence, uHTS; 330,000 compounds, 0.33% hits; 697 B-cell NF-kB luciferase reporter, 16 h; AID 435022, 2010; inhibition, % at 4 µM; in the data active = inhibition above about 35%
JMJD2C inh: inhibitors of GASC-1 histone demethylase, primary screen, biochemical, fluorescence, DELFIA europium. AID 2099, 2009. inhibition, % at 2.35 µM. 330,000 compounds, 0.069% hits. GST-JMJD2C(1-420) H3K9me3 demethylation;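 active = more than half of a compound's replicate wells show inhibition beyond 50%, single wells judged on their own value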;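 note: signal counts dimethyl H3K9 product captured on neutravidin plate; 0% = median of DMSO wells and 100% = 0.3 times that DMSO median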
Target sequence (Q9H3R0 1-420 limits assumed): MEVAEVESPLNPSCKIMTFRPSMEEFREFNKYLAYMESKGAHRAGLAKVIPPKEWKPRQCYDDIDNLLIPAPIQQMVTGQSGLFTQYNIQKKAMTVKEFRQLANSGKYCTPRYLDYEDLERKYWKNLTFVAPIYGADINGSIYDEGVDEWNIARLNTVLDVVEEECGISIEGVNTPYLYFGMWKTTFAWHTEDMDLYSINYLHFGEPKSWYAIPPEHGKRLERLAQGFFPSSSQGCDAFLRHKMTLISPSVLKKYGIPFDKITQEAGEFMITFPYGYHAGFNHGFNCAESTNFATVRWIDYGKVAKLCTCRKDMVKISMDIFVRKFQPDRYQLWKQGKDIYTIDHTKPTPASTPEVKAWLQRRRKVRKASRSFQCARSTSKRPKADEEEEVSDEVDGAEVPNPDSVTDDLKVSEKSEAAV
Jurkat NFkB inh: inhibitors of induced NF-kB luciferase reporter, primary screen, TCR NF-kB activation inhibitor project, cell-based, luminescence, uHTS; Jurkat, PMA/ionomycin-induced NF-kB luciferase reporter; inhibition, % at 4 µM; 330,000 compounds, 0.53% hits; in the data active = inhibition above about 50%
NR2E3 ag-1: inhibitors of NR2E3-RetCOR corepressor binding, primary screen, NR2E3 agonist project, biochemical, TR-FRET, GST-NR2E3, biotin-RetCOR | Photoreceptor-specific nuclear receptor (Homo sapiens), Q9Y5X4 | 1536-well | inhibition of corepressor binding, % at 4.78 µM | 320,000 compounds, 0.12% hits | AID 2300, 2010;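 active = percent inhibition above the cutoff of mean plus 3 SD of all tested compounds, set per screening campaign, cut at about 20% in these data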;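 note: 0% = DMSO wells and 100% = biotin wells as full block of FRET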
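Material: NR2E3–RetCOR corepressor complex / Amount: 1.35 nM GST-NR2E3 / Medium: Tris pH 7.5 / Compound: single nominal compound dose of 4.8 µM / Incubation: 5 h at 4 °C / Technique: TR-FRET, Eu(K)-anti-GST donor, streptavidin-D2 acceptor, ex 340, em 617/671 nm / Read-out basis: percent loss of FRET ratio relative to control wells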
GalR3 antag: GalR3 antagonists in HEK293 cells, primary screen, cell-based, fluorescence readout | AID 651719, 2012 | inhibition, % at 3 µM | Galanin receptor type 3 (Homo sapiens), O60755 | HEK293 GalR3-CNG cAMP membrane potential fluorescence; galR3 body fused to GalR1 C-terminus | 360,000 compounds, 0.44% hits;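 active = inhibition above the screen-wide average plus 3 SD, cut at about 13% in these data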;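 note: forskolin and galanin both at EC90 stimulate the cells; cAMP rise reported by CNG channel membrane potential dye signal; 0% = forskolin plus galanin with DMSO and 100% = forskolin alone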
NR2E3 ag-2: NR2E3 agonists in two-hybrid cells, primary screen, cell-based, luminescence, CHO-S, Gal4-NCOR/VP16-NR2E3; inhibition of corepressor binding, % at 3.98 µM; 360,000 compounds, 0.35% hits; Photoreceptor-specific nuclear receptor (Homo sapiens), Q9Y5X4; AID 602229, 2012; luciferase;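 active = inhibition above the mean of all tested compounds plus 3 SD, cut at about 70% in these data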;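 note: 0% = DMSO with NR2E3 transfected cells and 100% = cells lacking NR2E3 construct; higher means lower luciferase signal from less NR2E3 corepressor binding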
Jurkat NFkB conf: PMA/ionomycin-induced NF-kB reporter inhibitors, Jurkat retest, confirmation, T-cell NF-kB inhibitor project, cell-based, luminescence, single concentration; 2,700 compounds, 27% hits; shares compounds with Jurkat NFkB inh; AID 435020, 2010; inhibition, % at 4 µM; Jurkat NF-kB luciferase, 16 h;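 active = inhibition reaching about 45% at 4 µM in either replicate, limit read from the data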;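 note: plate controls were PMA/ionomycin stimulated DMSO wells for no effect and unstimulated DMSO wells for full effect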
Starred values were filed as active, the others as inactive; x = no result given. A selection: hits, their analogues and other compounds. The true share with any hit is near 1.5%.

SMILES	697 NFkB inh	JMJD2C inh	Jurkat NFkB inh	NR2E3 ag-1	GalR3 antag	NR2E3 ag-2	Jurkat NFkB conf
Cc1noc(C)c1COc1ccccc1C(=O)N1CCN(c2cccc(C(F)(F)F)c2)CC1	-65	1	55*	0	-12	-40	16
CC(C)CNS(=O)(=O)c1ccc(CCC(=O)N2CCC(C(N)=O)CC2)cc1	7	-13	2	0	-8	14	x
COc1ccc(C(=O)/C=C/Nc2cccc(O)c2)cc1	-60	-5	-179	-2	0	-137	-69
Cn1c(=O)c2c(nc(NNC(=O)C(F)(F)F)n2C)n(C)c1=O	2	5	-9	-4	-3	-15	x
COC(=O)c1ccccc1NC(=O)CSc1nc(-c2ccco2)cc(C(F)(F)F)n1	0	x	56*	3	0	-27	43
COc1ccc(-c2nc(-c3ccc(Br)o3)no2)cc1	-242	-3	-203	0	-2	-89	-148
COc1ccc(C2CC(O)(c3ccccc3)Oc3cc(OC)c(OC)c(OC)c32)cc1 (stereo not drawn)	7	2	5	2	-3	4	x
CC1(c2nnc(-c3ccncc3)o2)CC(c2ccccc2)=NO1 (stereo not drawn)	-16	-19	-4	0	-6	8	x
CC[n+]1c(/C=C/c2c[nH]c3ccccc23)ccc2cc(C)ccc21	-59	x	93*	x	-10	x	30
Cc1cc(-c2csc(Nc3ccccn3)n2)ccc1F	-237	-1	-158	1	-11	-138	-81
O=C(CSc1nc(O)cc(=O)[nH]1)N1c2ccccc2CCc2ccccc21	8	-3	-3	4	-3	5	x
CCn1c2ccccc2c2cc(NC(=O)CNCc3ccccc3OC)ccc21	-5	-9	53*	0	-5	-88	24
Cc1cc2nccc(-c3ccc(Cl)c([N+](=O)[O-])c3)n2n1	3	2	6	-1	-6	-2	x
c1ccc(Cn2ccc(-c3cnc(-c4ccccc4)s3)n2)cc1	-192	1	-154	-1	-6	-118	-95
O=C(Nc1ccccc1)N1c2ccccc2SC1c1ccco1 (stereo not drawn)	x	x	x	x	-8	x	x
c1ccc(Cn2cnc3ccccc32)cc1	-197	-15	-115	3	-3	-91	x
COc1cc(N)c(C(O)c2nccc3cc(OC)c(OC)cc23)cc1OC (stereo not drawn)	5	34	-3	1	-9	-4	x
CCCC(=O)NC(c1ccc(C(C)C)cc1)c1ccc2cccnc2c1O (stereo not drawn)	-33	7	60*	2	-14	-13	81*
CC1=CC(C)(C)n2c(O)c(N=NC(N)=S)c3c(C)c(C)cc1c32	34	23	-8	0	-4	-43	x
CN(C)c1ccc2c(c1)OC(N)=C(C#N)C2c1cccc(F)c1 (stereo not drawn)	-101	-7	77*	-2	x	-22	55*
Cc1ccc(NC(=O)c2cc(-c3ccco3)on2)cc1	22	-4	-11	-1	-3	-49	x
C[C@]12C(=O)N(c3ccc(Cl)cc3)C(=O)N1[C@@H]1c3ccccc3OC[C@@H]1[C@H]2c1ccccc1	-19	-17	-2	2	-6	-3	x
O=C(OCC(=O)N1CCN(c2ccc(F)cc2)CC1)c1cnc2ccccc2n1	5	6	6	x	-4	1	x
COc1ccccc1NC(=O)c1oc2ccccc2c1NC(=O)c1cc(OC)c(OC)c(OC)c1	-20	-7	64*	0	-4	-19	13
O=C(N=Nc1c(O)[nH]c2ccc(Br)cc12)c1ccccc1-n1cccc1	13	-1	71*	1	-9	-12	39
